According to ChEMBL document CHEMBL4196072, “Marliolide inhibits skin carcinogenesis by activating NRF2/ARE to induce heme oxygenase-1” (Eur J Med Chem, 2018):
One block for each compound: values may come before it. Activity calls are given as the source filed them. The calls are words filed in the database; no cut-off is given here.

Key:
[1] = target: Kelch-like ECH-associated protein 1 (Homo sapiens) (UniProt Q14145); test: Binding affinity to Keap1 in human HaCaT cells assessed as induction of NRF2/ARE activation-mediated HO1 expression at 10 uM after 6 to 24 hrs by Western blot analysis; format: cell-based
Outline: (§1)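 HaCaT cells were grown in RPMI with 10% FBS and Pen/Strep and treated with agent from DMSO stock (1/1000 dilution), across concentrations for 24 h or over a time course. Cells were lysed in RIPA buffer and protein was measured by BCA. Equal amounts were separated by SDS-PAGE, blotted to PVDF, blocked in 5% milk/PBST, probed overnight at 4°C with HO-1 or NRF2 antibody, and detected by ECL. Actin served as loading control.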

[2] = target: T1, Nuclear factor erythroid 2-related factor 2 (Homo sapiens) (UniProt Q16236); test: Binding affinity to NRF2 in human HaCaT cells at 10 nmol by immunoprecipitation assay; format: cell-based
T1 sequence (whole entry): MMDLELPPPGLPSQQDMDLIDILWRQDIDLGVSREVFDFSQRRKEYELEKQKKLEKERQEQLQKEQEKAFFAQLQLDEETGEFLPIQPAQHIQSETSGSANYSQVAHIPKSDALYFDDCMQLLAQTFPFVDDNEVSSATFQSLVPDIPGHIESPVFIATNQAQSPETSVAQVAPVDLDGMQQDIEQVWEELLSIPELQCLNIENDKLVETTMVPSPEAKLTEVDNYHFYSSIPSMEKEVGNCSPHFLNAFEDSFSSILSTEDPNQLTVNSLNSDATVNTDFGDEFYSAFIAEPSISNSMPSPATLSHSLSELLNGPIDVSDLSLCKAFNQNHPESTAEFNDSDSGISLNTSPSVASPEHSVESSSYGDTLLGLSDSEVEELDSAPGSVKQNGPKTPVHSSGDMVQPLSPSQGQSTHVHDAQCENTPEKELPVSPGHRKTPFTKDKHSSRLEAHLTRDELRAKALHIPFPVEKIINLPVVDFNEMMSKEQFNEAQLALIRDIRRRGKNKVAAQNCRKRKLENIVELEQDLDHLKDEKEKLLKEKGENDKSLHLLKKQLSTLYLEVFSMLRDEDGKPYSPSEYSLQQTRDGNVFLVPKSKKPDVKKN
Outline: (§2)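 Lysate (800 µg) from confluent HaCaT cells in RIPA buffer was mixed with biotin or biotinylated agent (10 nmole each). Pull-down was done with streptavidin-agarose beads overnight at 4°C. Beads were washed in ice-cold PBS, and bound KEAP1 and NRF2 were detected by Western blot.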

[3] = target: Kelch-like ECH-associated protein 1 (Homo sapiens) (UniProt Q14145); test: Binding affinity to Keap1 in human HaCaT cells at 10 nmol by immunoprecipitation assay; format: cell-based; outline: as §2
Mus musculus [4] = test: Upregulation of GCLC expression in skin lysates of mouse at 10 umole applied topically up to 24 hrs by Western blot analysis; format: functional, organism-based; settings: Zone of skin, Lysate
[5] = target: Kelch-like ECH-associated protein 1 (Homo sapiens) (UniProt Q14145); test: Binding affinity to Keap1 in human HaCaT cells assessed as induction of NRF2/ARE activation-mediated HO1 mRNA expression at 10 uM RT-PCR method; format: cell-based; settings: TDE = time-dependent effect
Outline: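 HaCaT cells were treated at 10 µM (DMSO, 1/1000) for 4, 8 and 12 h. Total RNA was analysed by SYBR real-time RT-PCR with HO-1-specific primers. Cycling was 95 °C for 5 min; 40 cycles of 95 °C 10 s, 59 °C 10 s, 72 °C 20 s; then 95 °C 10 s.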

Mus musculus [6] = test: Upregulation of NRF2 expression in skin lysates of mouse at 10 umole applied topically up to 24 hrs by Western blot analysis; format: functional, organism-based; settings: Zone of skin, Lysate
HaCaT [7] = test: Cytotoxicity against human HaCaT cells assessed as reduction in cell viability at 10 uM after 24 hrs by MTT method; format: cell-based
Outline: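 HaCaT cells were seeded at 30,000 per well and exposed to agent at 10 µM for 24 h. After a PBS wash, cells were incubated with MTT (5 mg/ml) for 4 h, lysed in DMSO, and absorbance was read at 560 nm.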

Mus musculus [8] = test: Upregulation of HO-1 expression in skin lysates of mouse at 10 umole applied topically up to 24 hrs by Western blot analysis; format: functional, organism-based; settings: Zone of skin, Lysate
[9] = target: Kelch-like ECH-associated protein 1 (Homo sapiens) (UniProt Q14145); test: Binding affinity to Keap1 in human HaCaT cells assessed as induction of NRF2/ARE activation-mediated HO1 expression at 1 to 10 uM after 24 hrs by Western blot analysis; format: cell-based; outline: as §1
Mus musculus [10] = test: Anti-carcinogenic effect in hairless mouse assessed as inhibition of number of DMBA/TPA-induced papilloma formation at 10 umol administered topically 3 times per week up to 10 weeks with TPA starting from 1 week post DMBA treatment; format: functional, organism-based
Outline: (§3)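 Male hairless mice (6 weeks old at purchase, acclimated one week) received a single topical dose of DMBA (2 µmole) or acetone vehicle in week 1. From week 2, the back was treated with TPA (10 nmole) alone or with test agent (10 µmole), three times per week. Papillomas were counted manually at the end of each week. At sacrifice, skin was formalin-fixed, paraffin-embedded and H/E-stained for phase-contrast imaging.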

[11] = target: Kelch-like ECH-associated protein 1 (Mus musculus) (UniProt Q9Z2X8); test: Binding affinity to Keap1 in NRF2+/+ MEF assessed as induction of NRF2/ARE activation-mediated HO1 expression at 10 uM after 24 hrs by Western blot analysis; format: cell-based
HaCaT [12] = test: Cytotoxicity against human HaCaT cells assessed as reduction in cell viability by measuring morphological changes at 10 uM after 24 hrs by phase contrast microscopic method; format: cell-based
Outline: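 HaCaT cells were exposed to agent or etoposide, and gross cell morphology was examined by phase-contrast microscopy.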

[13] = target: Kelch-like ECH-associated protein 1 (Homo sapiens) (UniProt Q14145); test: Binding affinity to Keap1 in human HaCaT cells assessed as activation of NRF2 by measuring nuclear translocation of NRF2 at 10 uM after 6 to 12 hrs by immunofluorescence assay; format: cell-based
Outline: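 Confluent HaCaT cells on glass were exposed to agent for 6 h and 12 h, blocked with 1% BSA for 30 min, and fixed with paraformaldehyde. They were incubated overnight at 4°C with NRF2 antibody, then with FITC-conjugated secondary antibody, and imaged by confocal microscopy.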

[14] = target: Kelch-like ECH-associated protein 1 (Homo sapiens) (UniProt Q14145); test: Binding affinity to Keap1 in human HaCaT cells assessed as induction of NRF2/ARE activation-mediated HO1 expression at 10 uM by Western blot analysis; format: cell-based; settings: TDE = time-dependent effect; outline: as §1
Mus musculus [15] = test: Anti-carcinogenic effect in hairless mouse assessed as inhibition of incidence of DMBA/TPA-induced papilloma formation at 10 umol administered topically 3 times per week up to 10 weeks with TPA starting from 1 week post DMBA treatment; format: functional, organism-based; outline: as §3
Mus musculus [16] = test: Downregulation of 8-OH-G expression in skin lysates of DMBA/TPA-induced mouse skin carcinogenesis model at 10 umol administered topically 3 times per week up to 10 weeks with TPA starting from 1 week post DMBA treatment by immunofluorescence microscopic method; format: functional, organism-based; settings: Zone of skin, Lysate
Outline: (§4)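 Skin came from the two-stage DMBA/TPA model in hairless mice: DMBA 2 µmole once topically, then TPA 10 nmole ± agent 10 µmole three times weekly. At sacrifice, skin was formalin-fixed and paraffin-embedded. Sections were incubated overnight at 4°C with 8-OH-G or 4-HNE primary antibody, then probed with FITC-conjugated secondary antibody for fluorescence imaging.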

HaCaT [17] = test: Induction of apoptosis in human HaCaT cells assessed as increase in cleaved PARP protein expression at 10 uM after 6 to 24 hrs by Western blot analysis; format: cell-based
Outline: (§5)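 HaCaT cells were exposed to agent or etoposide for various times. RIPA lysates were analysed by SDS-PAGE and Western blot with cleaved caspase-3 and cleaved PARP antibodies, with ECL detection and actin as loading control.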

HaCaT [18] = test: Cell cycle arrest in human HaCaT cells assessed as accumulation at G1/S phase at 10 uM after 24 hrs by propidium iodide staining based flow cytometry
Outline: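 HaCaT cells were exposed to agent for 24 h, with etoposide as positive control. Cells (1x10⁶ per group) were fixed in PBS/70% EtOH (3:7), washed, stained with propidium iodide (20 µg/ml), and G1/S distribution was measured by flow cytometry.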

Mus musculus [19] = test: Downregulation of 4-HNE expression in skin lysates of DMBA/TPA-induced mouse skin carcinogenesis model at 10 umol administered topically 3 times per week up to 10 weeks with TPA starting from 1 week post DMBA treatment by immunofluorescence microscopic method; format: functional, organism-based; settings: Zone of skin, Lysate; outline: as §4
HaCaT [20] = test: Induction of apoptosis in human HaCaT cells assessed as increase in cleaved caspase-3 protein expression at 10 uM after 6 to 24 hrs by Western blot analysis; format: cell-based; outline: as §5
[21] = target: Kelch-like ECH-associated protein 1 (Mus musculus) (UniProt Q9Z2X8); test: Binding affinity to Keap1 in NRF2-/- MEF assessed as induction of HO1 expression at 10 uM after 24 hrs by Western blot analysis; format: cell-based
Mus musculus [22] = test: Anti-carcinogenic effect in hairless mouse assessed as inhibition of DMBA/TPA-induced papilloma growth at 10 umol administered topically 3 times per week up to 10 weeks with TPA starting from 1 week post DMBA treatment by hematoxylin/eosin staining based phase-contrast microscopic method; format: functional, organism-based; outline: as §3
[23] = target: Kelch-like ECH-associated protein 1 (Mus musculus) (UniProt Q9Z2X8); test: Binding affinity to Keap1 in NRF2-/- MEF assessed as induction of NRF2/ARE activation-mediated HO1 expression at 10 uM up to 8 hrs by RT-PCR method; format: cell-based
[24] = target: Kelch-like ECH-associated protein 1 (Mus musculus) (UniProt Q9Z2X8); test: Binding affinity to Keap1 in NRF2+/+ MEF assessed as induction of NRF2/ARE activation-mediated HO1 expression at 10 uM up to 8 hrs by RT-PCR method; format: cell-based

Sequence of Kelch-like ECH-associated protein 1 (Homo sapiens) (Q14145 whole entry): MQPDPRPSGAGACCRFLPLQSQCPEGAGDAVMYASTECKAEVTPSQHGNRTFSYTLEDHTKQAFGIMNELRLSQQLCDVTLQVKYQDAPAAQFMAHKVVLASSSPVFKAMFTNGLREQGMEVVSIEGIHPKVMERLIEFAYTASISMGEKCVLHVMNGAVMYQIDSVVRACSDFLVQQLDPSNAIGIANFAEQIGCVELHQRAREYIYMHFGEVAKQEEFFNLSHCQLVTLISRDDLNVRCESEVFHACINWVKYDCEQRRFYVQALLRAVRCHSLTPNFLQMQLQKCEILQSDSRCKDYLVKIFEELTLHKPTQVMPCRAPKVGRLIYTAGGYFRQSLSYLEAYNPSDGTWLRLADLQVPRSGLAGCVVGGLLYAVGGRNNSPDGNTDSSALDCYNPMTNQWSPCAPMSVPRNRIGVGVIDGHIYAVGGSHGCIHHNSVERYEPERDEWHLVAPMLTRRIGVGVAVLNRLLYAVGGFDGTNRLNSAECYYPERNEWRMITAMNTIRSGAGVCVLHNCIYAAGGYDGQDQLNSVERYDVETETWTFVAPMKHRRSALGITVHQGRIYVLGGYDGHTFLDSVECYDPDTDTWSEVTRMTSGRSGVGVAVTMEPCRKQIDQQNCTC
Sequence of Kelch-like ECH-associated protein 1 (Mus musculus) (Q9Z2X8 whole entry): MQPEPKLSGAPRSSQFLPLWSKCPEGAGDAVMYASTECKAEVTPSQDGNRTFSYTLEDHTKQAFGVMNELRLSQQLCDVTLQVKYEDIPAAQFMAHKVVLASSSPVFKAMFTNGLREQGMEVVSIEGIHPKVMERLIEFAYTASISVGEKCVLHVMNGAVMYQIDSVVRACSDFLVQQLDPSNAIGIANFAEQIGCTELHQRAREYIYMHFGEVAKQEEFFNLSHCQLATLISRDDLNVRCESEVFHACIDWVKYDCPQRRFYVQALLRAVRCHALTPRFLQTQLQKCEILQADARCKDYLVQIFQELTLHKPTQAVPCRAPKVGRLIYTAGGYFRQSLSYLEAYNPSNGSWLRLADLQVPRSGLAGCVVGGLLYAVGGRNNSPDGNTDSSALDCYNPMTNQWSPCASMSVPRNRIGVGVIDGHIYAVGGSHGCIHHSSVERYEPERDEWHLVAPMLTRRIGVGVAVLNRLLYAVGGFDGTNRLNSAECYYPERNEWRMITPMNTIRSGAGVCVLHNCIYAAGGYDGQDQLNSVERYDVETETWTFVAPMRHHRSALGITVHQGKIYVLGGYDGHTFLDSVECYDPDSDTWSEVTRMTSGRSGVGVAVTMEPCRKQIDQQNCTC

Structure (SMILES): C[C@@H]1OC(=O)/C(=C/CCCCCCCCCCCCNC(=O)CCCC[C@@H]2SC[C@@H]3NC(=O)N[C@@H]32)[C@@H]1O
Activity [2]: inactive | Activity [3]: Active

Structure (SMILES): CCCCCCCCCCCCCC[C@@H]1C[C@H](O)OC1=O
Activity [1]: inactive

Structure (SMILES): CCCCCCCCCCCCC/C=C1/C(=O)O[C@@H](C)[C@H]1O
Activity [9]: Active | inhibition (Mus musculus [10]): Active | Activity (Mus musculus [4]): Active | Activity [11]: Active | Activity (HaCaT [12]): Non-Toxic | Activity [13]: Active | Activity [14]: Tde | inhibition (Mus musculus [15]): Active | Activity (Mus musculus [16]): Active | Activity (HaCaT [17]): Non-Toxic | Activity (HaCaT [18]): Non-Toxic | Activity (Mus musculus [19]): Active | Activity (HaCaT [20]): Non-Toxic | Activity [21]: inactive | Activity (Mus musculus [6]): Active | inhibition (Mus musculus [22]): Active | Activity (HaCaT [7]): Non-Toxic | Activity (Mus musculus [8]): Active | Activity [23]: inactive | Activity [24]: Active

Structure (SMILES): CCCCCCCCCC/C=C1/C(=O)O[C@@H](C)[C@H]1O
Activity [5]: Tde | Activity (HaCaT [7]): Non-Toxic | Activity [1]: Active

Structure (SMILES): CCCCCCCCCCCCC/C=C1/C(=O)O[C@@H](C)[C@@H]1O
Activity [1]: Active

Structure (SMILES): CCCCCCCCCCCCC/C=C1/C(=O)O[C@@H](C)[C@H]1OC(=O)CC(C)C
Activity [1]: inactive

Continued, in another order:

Activity [1]: inactive
Structure (SMILES): CCCCCCCCCCCCC/C=C1\C[C@H](C)OC1=O

Activity [1]: Active
Structure (SMILES): CCCCCCCCCCCCC/C=C1\C(=O)O[C@@H](C)[C@H]1O

Activity [5]: Tde | Activity [1]: Active
Structure (SMILES): CCCCCCCCCCCC/C=C1/C(=O)O[C@@H](C)[C@H]1O
Activity (Mus musculus [4]): Active | Activity (Mus musculus [6]): Active | Activity (HaCaT [7]): Non-Toxic | Activity (Mus musculus [8]): Active

Activity [1]: inactive
Structure (SMILES): CCCCC/C=C1/C(=O)O[C@@H](C)[C@H]1O

Activity [5]: Tde | Activity [1]: Active
Structure (SMILES): CCCCCCCCC/C=C1/C(=O)O[C@@H](C)[C@H]1O
Activity (HaCaT [7]): Non-Toxic

Activity [1]: inactive
Structure (SMILES): CCCCCCCCCCCCCC[C@H]1C(=O)O[C@@H](O)[C@H]1O

Activity [5]: Tde | Activity [1]: Active
Structure (SMILES): CCCCCCCCCCC/C=C1/C(=O)O[C@@H](C)[C@H]1O
Activity (HaCaT [7]): Non-Toxic

Activity [1]: inactive
Structure (SMILES): CCC/C=C1/C(=O)O[C@@H](C)[C@H]1O
